# KCNQ1 act – potentiators or activators of KCNQ1 channel, primary screen, cell-based, thallium flux, high-throughput; CHO-K1 KCNQ1, thallium flux FluxOR fluorescence; active compounds read high; B-score at 10 µM; actives 0.35% (n = 310,000); AID 2648, 2010;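 active means fluorescence ratio B-score, a plate-corrected score, at least three library SD, with initial intensity B-score within 5 SD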
#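 assay system = CHO-K1 cells stably expressing KCNQ1 | medium = assay buffer, equal DMSO in all wells | timing = 37 °C overnight plating, 90-min dark dye load, 20-min compound pretreatment | measured by = kinetic FluxOR thallium fluorescence, 10-s 1-Hz baseline, 110-s post-stimulus read | measure = fluorescence change relative to baseline, converted to B score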
# KCNQ1 inh – inhibitors of human KCNQ1 channel, primary screen, cell-based, thallium flux, high-throughput; Potassium voltage-gated channel subfamily KQT member 1 (Homo sapiens), P51787; CHO-K1 KCNQ1, FluxOR thallium flux fluorescence; active compounds read high; B-score at 10 µM; actives 1.3% (n = 310,000);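 active means compounds whose thallium flux B-score, printed positive for inhibition, exceeds three library SD while starting fluorescence stays within three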;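 further: channel opened by potassium depolarization with thallium stimulus after 20 min compound exposure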
# KCNK9 block – KCNK9 potassium channel inhibitors, primary screen, HEK293 cells, thallium flux. Potassium channel subfamily K member 9 (Homo sapiens), Q9NPC2. FluxOR thallium flux fluorescence; active compounds read low. B-score at 10 µM. actives 1.2% (n = 310,000). AID 488922, 2010;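 active means ratio B-score over 3 SD below the library mean, with starting fluorescence within 5 SD of its mean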;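 further: negative B-score means less thallium flux so channel inhibition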
# hERG protect – hERG rescue from dofetilide block, primary screen, cell-based, CHO-hERG, FluxOR thallium flux, dofetilide IC70 | Voltage-gated inwardly rectifying potassium channel KCNH2 (Homo sapiens), Q12809 | dofetilide IC70 present | activation (rescue from dofetilide block), less the hit threshold, % at 10 µM | actives 0.51% (n = 310,000);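 active means activation above the mean of controls blocked by dofetilide plus 5 SD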;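 further: thallium influx through hERG after potassium depolarization seen as dye fluorescence rise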
# KCNK3 inh – human KCNK3 channel inhibitors, primary screen, CHO cells, FluxOR thallium flux, B-score; Potassium channel subfamily K member 3 (Homo sapiens), O14649; FluxOR fluorescence; active compounds read low; B-score at 10 µM; actives 0.84% (n = 340,000); AID 602410, 2012;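 active means B-score under library mean minus 4 SD, starting fluorescence ratio at most library mean plus 5 SD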;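 further: more negative B-score means stronger inhibition of thallium flux through KCNK3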
# KCNQ1 inh valid – KCNQ1 potassium channel inhibitors, confirmation, cell-based, Tl flux, duplicate | shares compounds with KCNQ1 inh | KCNQ1 cell line, FluxOR thallium flux fluorescence | inhibition, % at 10 µM | actives 93% (n = 1,600) | AID 588353, 2011;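 active means primary screen active, with duplicate mean exceeding buffer control mean plus 3 SD of buffer wells, cut at about 28% in these data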;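 further: 0% = buffer control ratio and 100% = XE991 inhibitor control ratio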
# CHO KCNQ1 ctr – thallium flux effects in parental CHO cells, counter-screen for KCNQ1 inhibitor project, cell-based, Tl flux. actives 21% (n = 1,600). fluorescence ratio (Tl flux) at 10 µM. parental CHO-K1, FluxOR thallium flux fluorescence ratio; active compounds read low; zero means no signal rise above baseline. shares compounds with KCNQ1 inh;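 active means mean of duplicate thallium-flux fluorescence ratios in parental host cells more than 5 SD below the buffer control mean, cut at about 0.38 in these data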;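 further: ratio is peak minus minimum fluorescence divided by baseline fluorescence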
# KCNQ1 ephys val – KCNQ1 channel inhibitors, confirmation, orthogonal assay, cell-based, automated electrophysiology; shares compounds with KCNQ1 inh; KCNQ1-CHO cells, automated patch clamp current; calls only at 10 µM; actives 20% (n = 490);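 active means KCNQ1 current drop exceeding 3 SD of negative control wells, seen in both duplicate runs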;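 further: steady state current during a 2 s step from -80 to +40 mV; negative values mean current inhibition and positive values mean potentiation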
# KCNQ2 inh – KCNQ2 channel inhibition, selectivity assay for KCNQ1 inhibitor project, cell-based | shares compounds with KCNQ1 inh | KCNQ2 cells, FluxOR thallium flux fluorescence | inhibition, % at 10 µM | actives 71% (n = 1,600) | AID 651746, 2012;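 active means mean percent inhibition of the KCNQ2 thallium signal more than 5 SD above the buffer-only control wells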;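 further: KCNQ2 expressed in CHO cells; 0% = buffer control wells and 100% = XE-991 inhibitor control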
# KCNQ1-KCNE1 inh – KCNQ1/KCNE1 channel inhibition, selectivity assay for KCNQ1 inhibitor project, CHO-K1 cells, thallium flux, FluxOR | shares compounds with KCNQ1 inh | FluxOR thallium flux fluorescence | inhibition, % at 10 µM | actives 77% (n = 1,600) | AID 652147, 2013;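 active means mean percent inhibition of duplicate wells above the buffer-only control mean plus 3 SD of those controls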;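 further: 0% = buffer only wells and 100% = XE-991 inhibitor control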
# Target sequence (P51787 whole entry, looked up): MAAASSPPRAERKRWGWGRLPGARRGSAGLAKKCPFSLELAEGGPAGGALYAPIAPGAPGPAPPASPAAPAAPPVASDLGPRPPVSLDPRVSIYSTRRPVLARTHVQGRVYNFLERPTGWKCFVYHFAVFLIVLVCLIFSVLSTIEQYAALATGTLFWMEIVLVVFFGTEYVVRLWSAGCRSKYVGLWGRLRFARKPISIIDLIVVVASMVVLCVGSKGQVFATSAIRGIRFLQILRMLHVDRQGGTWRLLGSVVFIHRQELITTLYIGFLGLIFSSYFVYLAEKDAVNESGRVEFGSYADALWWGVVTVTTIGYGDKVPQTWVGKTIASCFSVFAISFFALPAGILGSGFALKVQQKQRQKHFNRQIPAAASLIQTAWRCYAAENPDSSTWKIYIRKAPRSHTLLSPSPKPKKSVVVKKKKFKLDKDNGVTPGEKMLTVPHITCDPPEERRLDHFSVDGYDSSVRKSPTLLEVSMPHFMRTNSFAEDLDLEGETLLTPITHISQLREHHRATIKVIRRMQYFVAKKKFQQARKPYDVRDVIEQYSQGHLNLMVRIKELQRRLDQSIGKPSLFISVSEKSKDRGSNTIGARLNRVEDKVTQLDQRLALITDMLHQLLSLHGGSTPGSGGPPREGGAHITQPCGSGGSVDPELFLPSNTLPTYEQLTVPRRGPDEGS
# * hit, by the source's call; i = inactive; . = no result given; + = active, no number. Only some compounds are listed: those with a hit (about 3.1% of all), similar ones and a draw of the others.
SMILES,KCNQ1 act,KCNQ1 inh,KCNK9 block,hERG protect,KCNK3 inh,KCNQ1 inh valid,CHO KCNQ1 ctr,KCNQ2 inh,KCNQ1-KCNE1 inh,others
CC(C)CCOc1cccc(OCC(=O)Nc2ccncc2)c1,i,12*,i,-14,i,106*,0.45,i,40%*,KCNQ1 ephys val=i
Cc1sc2nc(SCc3nc(-c4ccccc4)no3)n(-c3ccccc3)c(=O)c2c1C,i,i,i,-5,i,.,.,.,.,
O=C(Nc1cccc(F)c1)N1CC=C(c2ccc(Cl)cc2)CC1,i,13*,i,-11,i,132*,0.44,103%*,168%*,KCNQ1 ephys val=i
COc1ccc(C)cc1NC(=O)NCc1ccco1,i,i,i,-22,i,.,.,.,.,
O=C(Cc1ccccc1)c1ccc(N2CCOCC2)cc1,.,.,.,.,i,.,.,.,.,
Cc1ccc(NCC(=O)Nc2ccc(Br)cc2)cc1C,i,i,i,-5,i,.,.,.,.,
S=C(NCCCc1ccccc1)Nc1ccccc1Cl,i,7*,i,-22,i,100*,0.62,61%*,38%*,KCNQ1 ephys val=i
COc1cccc(OCC(=O)Nc2cc(Cl)ccc2Oc2ccccc2)c1,i,i,i,-8,i,.,.,.,.,
CN(C)c1oc(-c2ccccc2Cl)nc1C#N,i,i,i,-3,i,.,.,.,.,
COc1ccc(-c2cc(C(=O)OC(C)C(=O)Nc3c(C)n(C)n(-c4ccccc4)c3=O)c3ccccc3n2)cc1 (stereo not given),i,i,i,-17,i,.,.,.,.,
CCOC(=O)c1c(C)nc2sc3c(=O)n(-c4ccc(C)cc4)cnc3c2c1-c1ccc(OC)cc1,i,i,i,-5,i,.,.,.,.,
CC1Sc2ccc(S(=O)(=O)N3CCC(C(=O)Nc4cccc(Cl)c4)CC3)cc2NC1=O (stereo not given),i,11*,i,-10,i,150*,0.39,129%*,160%*,
CCOC(=O)c1c(C)nc2ccc(Cl)cc2c1-c1ccccc1,i,7*,i,-10,i,122*,0.49,117%*,154%*,KCNQ1 ephys val=i
Cc1ccc(SCCNC(=S)Nc2cc(C)cc(C)c2)cc1,i,9*,i,-20,i,69*,0.5,71%*,77%*,
CC(=O)Nc1c(Cl)cc2c(c1Cl)C(=O)c1ccccc1-2,.,.,.,.,i,.,.,.,.,
CCCn1c(=O)c(C(=O)NCCc2ccc(OC)cc2)c(O)c2ccccc21,i,9*,i,-1,i,93*,0.48,91%*,77%*,KCNQ1 ephys val=i
O=C(O)CCCCn1c(SCC(=O)Nc2ccccc2C(F)(F)F)nc2ccsc2c1=O,i,i,i,-4,i,.,.,.,.,
COc1ccc(CC2(CO)CCN(CC3=Cc4cc(Cl)ccc4OC3)CC2)cc1,i,9*,i,-25,i,113*,0.5,102%*,i,KCNQ1 ephys val=i
COc1ccc(C(=O)c2ccc(Cl)cc2)c(OC)c1OC,.,.,.,.,i,.,.,.,.,
O=C(Nc1ccc(N2CCOCC2)cc1)c1cccc2c(Br)cccc12,i,i,i,-7,i,.,.,.,.,
CCOc1ccc(NC(=O)COc2ccc(OC)cc2)cc1,i,i,i,-8,i,.,.,.,.,
Cc1cc2c(cc1C)N(Cc1ccc(Cl)cc1)C1=NCCCN12,i,7*,i,-16,i,91*,0.41,105%*,98%*,KCNQ1 ephys val=+
CSc1ccc(C(=O)C2CCCN(C(=O)CN3CCOC3=O)C2)cc1 (stereo not given),i,i,i,-4,i,.,.,.,.,
COC(=O)c1ccc(C2CC(=O)Nc3cc(OC)c(OC)c(OC)c32)cc1 (stereo not given),i,i,i,-6,i,.,.,.,.,
C=CCn1c(/N=C/c2ccc(N(C)C)cc2)nc2ccccc21,i,i,i,-18,i,.,.,.,.,
SMILES,KCNQ1 act,KCNQ1 inh,KCNK9 block,hERG protect,KCNK3 inh,KCNQ1 inh valid,CHO KCNQ1 ctr,KCNQ2 inh,KCNQ1-KCNE1 inh,others
CCC(O)c1c(-c2ccccc2)nn(C)c1Cl (stereo not given),i,i,i,-11,i,.,.,.,.,
CCOc1ccc2oc(C(=O)N3CCN(c4ccccc4OCC)CC3)c(C)c2c1,i,6*,i,-21,i,125*,0.42,131%*,+,KCNQ1 ephys val=i
O=C(/C=C/c1ccc([N+](=O)[O-])cc1)Nc1ncc([N+](=O)[O-])s1,.,.,.,.,i,.,.,.,.,
CCN(CC)c1nc2ccccc2n(Cc2cccc(OC)c2)c1=O,i,6*,i,-6,i,109*,0.4,99%*,170%*,KCNQ1 ephys val=i
COc1ccccc1NC(=O)CSc1nc2ccccc2nc1N1CC(C)OC(C)C1 (stereo not given),i,8*,i,-12,i,86*,0.45,106%*,118%*,
Cc1nnsc1-c1onc(C)c1C(=O)O/N=C/c1ccc(Cl)cc1,i,i,i,-5,i,.,.,.,.,
CCc1ccc2nc(NC(=O)C3CCN(c4ncnc5sc(C)c(C)c45)CC3)sc2c1,.,.,.,.,i,.,.,.,.,
CC(=O)/C(N=Nc1cccc(C(F)(F)F)c1)=C(\C)O,i,i,i,-4,i,.,.,.,.,
O=c1cc2c(nn1Cc1ccccc1Cl)-c1ccccc1CC2,i,i,i,-3,i,.,.,.,.,
Cc1cc(S(=O)(=O)N2CCN(c3ccccc3C)CC2)ccc1F,i,11*,i,-11,-9.8*,168*,0.35*,i,i,

# Screening results from PubChem BioAssay.
